This is an account of results in the EternaBench riboswitch data.

The data set has as its system MS2 coat protein. The experiment in a line: apparent Kd, MS2 coat protein; higher = weaker binding; RNA-MaP array; FMN 200 µM where present. An outline of the steps: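 SNAP-549-labelled MS2 coat protein, doubled from 0.7 or 1.5 nM to 3 µM, was titrated over designs transcribed by stalled E. coli RNA polymerase on Illumina sequencing-chip clusters. Titrations were run without and then with constant ligand in 100 mM Tris-HCl pH 7.5, 80 mM KCl, 4 mM MgCl2, BSA, DTT, yeast tRNA and Tween-20. The apparent Kd is the median of filtered per-cluster fits to green signal normalised to red-channel RNA signal and control-cluster median Fmax.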

[1] abbreviates: designed as: ON switch for flavin mononucleotide, no ligand.
Where [2] appears, read: ligand present: flavin mononucleotide, designed as: ON switch for flavin mononucleotide.
Where [3] appears, read: designed as: OFF switch for flavin mononucleotide, no ligand.
Setting [4] is: ligand present: flavin mononucleotide, designed as: OFF switch for flavin mononucleotide.

One may read the apparent Kd as the concentration giving half-maximal binding under the conditions of the assay. In the case of “CACGGCGUAUCAGGAUAUGUGGGUGUCUGGACAUGAGGAUCACCCAUGUAAUCAGUAUUAGCCGUGCAGAAGGGAUCCGCUGUA”, the “apparent Kd” value reads like this: under setting [1], 35.2 nM; under setting [2], 60.3 nM.
Regarding “CCACUGAUACCUUGGCCGCUACAUGAGGAUCACCCAUGUCGUGAGGAUAUCCCACCAUACUGUUAGGAGAAGGCGCGUAUGGGC”, the “apparent Kd” value was 11 nM under setting [3] and 17.2 nM under setting [4].
Regarding “GCAACGCCUGACAUGAGGAUCACCCAUGUUAGAUUGUUAUGUCAGGAUAUUGUCGCGAAAUGUGAUGAGAAGGGAUAUGUUGCU”, the “apparent Kd” value under setting [1] was determined as 480 nM and the “apparent Kd” value under setting [2] came to 48.8 nM.
With “UUUUUGUGAGGAUAUCAGUAGUAAAAAAAUAAAAUUACUACUGAGAAGGCACAUGAGGAUCACCCAUGUUCCUU”, the “apparent Kd” value was determined as 14.3 nM under setting [3] and 33.5 nM under setting [4].
The like results for “AAUUAUUAUCGAGGAUAUCGUAUUGAAAUAAUAUGAGAAGGCGGGAUAAACAUGAGGAUCACCCAUGUGAGCCUGAUGCUUGUG” were, in that order, 19.2 nM and 35.4 nM.
“ACUAGGCGAGGAUAUACAUGCUUAACGCAGGAAAAGCUGCGACAUGAGGAUCACCCAUGUAGAAGGCGCAAAUA”: the “apparent Kd” value runs as follows: under setting [3], 15.7 nM; under setting [4], 115 nM.
Regarding “GGAUCGAAAGUGAGGAUAUACCACUGGAUACAGUGGUAGAAGGCACAUGAGGAUCACCCAUGUCCUUACGAUCC”, the “apparent Kd” value by setting is: under setting [3], 20.8 nM; under setting [4], 117 nM.
Regarding “GGACGUCACAUUAACAUGAGGAUCACCCAUGUCAAAAGACAUGAGGAUAUGGAUCCUAAUUGGAUCCAGAAGGCAUGGACGUCC”, the “apparent Kd” value is 664 nM under setting [1] and 33.4 nM under setting [2].
With “AAAUAAACUAGCAUAAUAUCCUCACAUGAGGAUCACCCAUGUCAGGAUAUUUGUCCUAAAAGGACAGAGAAGGGACGUGCUAGA”, the “apparent Kd” value was determined as 5.07 nM under setting [3] and 6.27 nM under setting [4].
Turning to “UAACCUCGCGUCAGGAUAUGUGAGGACUGUGACGCACAGAAGGGACAUGAGGAUCACCCAUGUGAAAGAAAUAA”, the “apparent Kd” value amounted to 26.8 nM under setting [3] and 82.5 nM under setting [4].
As to “UGGUACUAGGGAGGAUAUGGGAAGAUACAUGAGGAUCACCCAUGUUUAAGAAUGCCGAGAUGCAACUAGAAGGCCCUAGUACCU”, the “apparent Kd” value runs as follows: under setting [1], 371 nM; under setting [2], 21.9 nM.
The like results for “UCGGUUACAUGAGGAUCACCCAUGUCUCGGGCCCUAUUUAGCAGAAGGCCAGCUGGGCUACGGAUGGAGGAUAUGCUUAUGGCC” were, in that order, 147 nM and 36.5 nM.
Consider “CCGGCUAAAGGAUAUGUGUGUAGCAACAUGAGGAUCACCCAUGUGAUGUCCUAGGUUAGCACAGAAGGUUACUAUU”, for which the “apparent Kd” value runs as follows: under setting [3], 35.6 nM; under setting [4], 34.1 nM.
Taken in the same sequence, the figures for “GCGACGAUCGAGAAGGCCACUACAUGAGGAUCACCCAUGUCGUGGUGUAUUGGAGGAUAUCGAUCAGCGUCUUAUGAGGACAUG” were 5.13 nM and 7.68 nM.
For the sequence “AAAAUCAAUAGAGGAUAUUCAUACACUACAUACGGAGAAGGCUAACAAUCAUGAGGACAUGAGGAUCACCCAUGUUGUGACCAU”, the “apparent Kd” value under setting [1] was determined as 25.9 nM and the “apparent Kd” value under setting [2] was 17.1 nM.
For the sequence “UUUAUACAUGAGGAUCACCCAUGUCAAUGUAGUCGAGGAUAUGGGCAGCCGUGAGGCGUACUAGAAGGCGAAGAGG”, the “apparent Kd” value reads like this: under setting [1], 203 nM; under setting [2], 64.9 nM.
“CUUUAGUGAGGAUAUCAGUAGUAAUACAAUAGUAUUACUAUUGAGAAGGCACAUGAGGAUCACCCAUGUUCCUC”: the “apparent Kd” value came to 24.6 nM under setting [3] and 141 nM under setting [4].
As to “GCUUGUGAAGGAUAUACUGGCGGCGUGCGCUCGGCGCGCGCACAUGAGGAUCACCCAUGUAGAAGGUCAAACGU”, the “apparent Kd” value is, setting by setting: under setting [3], 14.3 nM; under setting [4], 13.1 nM.
The like results for “CAACGUACCAGAGGAUAUGAUUGUGGGUAAAGAGCGCUCAGGUGGCUACAUGAGGAUCACCCAUGUCAGAAGGCUGGAGUUCAA” were, in that order, 114 nM and 59.6 nM.
The like results for “GUUCAGUCAGGAUAUUUGUAACGCUCGGUAUCGAGUGGUAAGAAGAAGGGACAUGAGGAUCACCCAUGUCAGUA” were, in that order, 20.1 nM and 17.6 nM.
“UUCCUCGUUGUGAGGAUAUCGUCCUAUUUUUGUUACGAGAAGGCACAUGAGGAUCACCCAUGUUACUUGAUGUU”: the “apparent Kd” value was 19.9 nM under setting [3] and 71 nM under setting [4].
As for “CCUCUGUGAGGAUAUCUAGAGUAGGCUGACAAUGUCAUUCAGGAGAAGGUACAUGAGGAUCACCCAUGUUCGGC”, the “apparent Kd” value by setting is: under setting [3], 24.4 nM; under setting [4], 56.3 nM.
As to “CACGGAUAGUAGAAGGGUGACAUGAGGAUCACCCAUGUACUUAUUUAUUUAUUACUAUUUCAUACACAGGAUAUACUAUCCGUG”, the “apparent Kd” value runs as follows: under setting [1], 652 nM; under setting [2], 176 nM.
On to “CGAUUAUUGAUCCAUUUUUACAACAUGAGGAUCACCCAUGUGCAGGAUAUCGUGGUGAUUAACUACGAGAAGGGCAAAUUCACG”, for which the “apparent Kd” value reads like this: under setting [3], 123 nM; under setting [4], 220 nM.
The like results for “UAUACACAUGAGGAUCACCCAUGUGAGGAUAUGUUAAUUUUAAUGAAAAUUAAAAUUAACAGAAGGCACAUAUA” were, in that order, 64.1 nM and 80.3 nM.
Take “GCCAGCGCAUGAGGAUAUGCUCCCGUUUCGGGAGCAGAAGGCAUGUCAUAAGACAUGAGGAUCACCCAUGUAGUUAACAUGGCA”: the “apparent Kd” value was determined as 311 nM under setting [1] and 23 nM under setting [2].
Taken in the same sequence, the figures for “UUGGAGUACGUAGGAUAUGUAGGAUAUUCCUACAUGAGGAUCACCCAUGUUGACAUGGAGGAAGGACAGAAGGACGUGCUCCAU” were 435 nM and 241 nM.
The like results for “GUAGCAUACCGAGGAUAUUCAUACCGGAAACGGACAUGAGGAUCACCCAUGUGGCGAAAGCCUUGGGAGAAGGCGGAAUGCUAC” were, in that order, 552 nM and 25.1 nM.
For the sequence “UAAUUACCGAUCGGUUUGACUUAGCAGGAUAUACAUGAGGAUCACCCAUGUCAAGGGCGUGCCCGGUAGAAGGGUUGGGUUCAA”, the “apparent Kd” value came to 35.1 nM under setting [3] and 54.9 nM under setting [4].
On to “GGACGACACAUGAACAUGAGGAUCACCCAUGUAAAUUCUCAUGAGGAUAUGGAUCCUAAUUGGAUCCAGAAGGCAUGGUCGUCC”, for which the “apparent Kd” value stood at 1150 nM under setting [1] and 380 nM under setting [2].
Taken in the same sequence, the figures for “CGCACUAUACAUGAGGAUCACCCAUGUUAACAUGAGCUAUUCAGAAGGCAUAAUUAGAGAAUAAAUGAGGAUAUGAUUAGUGCG” were 34.7 nM and 18.8 nM.
As for “GGAGCGGAAGGAUAUGCUGCGGGAUUGCAUGGAAAGAAAAUACAUGAGGAUCACCCAUGUAGAAGGUCCGUGAA”, the “apparent Kd” value by setting is: under setting [3], 28.2 nM; under setting [4], 70.1 nM.
For the sequence “ACAUGAGGAUCACCCAUGUAUACAUAGGAUAUUGGUGAUCAGGGAUGUUUUACAGGAUAUGUCUGCGAGAAGGAUGCAAGUACA”, the “apparent Kd” value under setting [1] was found to be 352 nM and the “apparent Kd” value under setting [2] was determined as 151 nM.
The like results for “AAAAAACAUGAGGAUCACCCAUGUAAAAAAAUCGCAGGAUAUACGGUCGCGAAAGCGACCGUAGAAGGGCGAUCCU” were, in that order, 251 nM and 94.8 nM.
As to “CAUUAAUUGAUUAUUGUAUUUAUACAGGAUAUGUAACAUGAGGAUCACCCAUGUAUACAUGGGAAACAGAAGGGUAUUUAAAGA”, the “apparent Kd” value by setting is: under setting [3], 34.7 nM; under setting [4], 25.3 nM.
Turning to “AAUCUUUUUAUGGGAUUACAAUAUGAGGAUAUCAUUCAUUUAUACAUGAGGAUCACCCAUGUUACUGAGAAGGCAUAUAUAAUA”, the “apparent Kd” value under setting [2] was 11 nM.
